From ChEMBL document CHEMBL4513216, “Probing the Open Global Health Chemical Diversity Library for Multistage-Active Starting Points for Next-Generation Antimalarials” (ACS Infect Dis, 2020)

Experiment: Toxicity liver stage against HepG2, at 10uM
Type: cell-based
Design: test concentration 10 uM, cell line HepG2-A16-CD81EGFP
Conditions: human, HepG2-A16-CD81EGFP cells; read-out: INHIBITION
Procedure, shortened: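 Uninfected HepG2-A16-CD81EGFP cells, 3 × 10^3 per well, 1536-well, plated on prespotted compound at 10 μM final, parasite-free screening media added to match infected plates; puromycin 10 μM positive, DMSO 0.5% negative; run in parallel with 48 h PbLuc assay at 37 °C, 5% CO2; viability by CellTiter-Glo luminescence, normalized to controls.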

Structure (SMILES)	cytotoxicity at 10 µM [%]
CC(C)(C)CN[C@@H]1CO[C@H](CNC(=O)c2ccncc2)[C@H]1O	-2.5
Cn1cc(-c2nnc3sc(C4CC4)nn23)cn1	-3.08
CC1c2ncc(COCC3CCCC3)n2CCN1S(=O)(=O)N(C)C (configuration not stated)	14.6
O=C(CCO)N1CCC2(CCc3ccc(-c4ccoc4)cc32)CC1	16.1
Cn1cccc1C(=O)N1CCCC2(CCCN2S(C)(=O)=O)C1 (configuration not stated)	6.28
Cc1cnc(N2CCC3(CC2)CC(NS(C)(=O)=O)CO3)nc1 (configuration not stated)	2.87
Cc1cc(C(=O)N2CCc3ncnc(-c4cnn(C)c4)c3CC2)no1	8.88
Cc1nccc([C@H]2C[C@@H]3CCN(S(=O)(=O)C4CC4)C[C@H]3O2)n1	-2.3
Cn1cc(N2CC3(CCN(S(C)(=O)=O)C3)CC2=O)cn1 (configuration not stated)	9.04
COCCNC(=O)c1nc2c(s1)CCCN2c1ccc(C)nn1	8.33
COCC1COCCC12CCN(C(=O)COc1ccccc1C)CC2 (configuration not stated)	2.08
Cc1nc(N2CCCC2)nc2c1CCN(C(=O)NC(C)C)CC2	2.93
Cc1nc2ncc3c(=O)n(C)ccc3n2n1	-15.4
Cc1ccc(C)c(C(NC(=O)C2CC2)c2cccnc2)c1 (configuration not stated)	-3.5
O=C(Cn1cc(-c2ccccc2)ncc1=O)Nc1ccncc1	11
Cc1cc(C(F)(F)F)nn1CCCNC(=O)C1CCN(S(C)(=O)=O)CC1	-4.56
Cc1cc(C(=O)Nc2cnn(CC(F)(F)F)c2)nc(N(C)C)n1	-2.89
O=C(c1cccnc1)N1CCOC(Cc2ccccc2Cl)C1 (configuration not stated)	2.12
CCCn1cc(Cl)c(C(=O)N2C[C@@H](O)[C@H](NC(C)=O)C2)n1	-0.255
CCN(CC)c1nc(O)cc(C(C)n2ncc3ccccc3c2=O)n1 (configuration not stated)	2.47
Cn1cc(C(=O)N2CCC(c3cc(CCO)n(C)n3)C2)cn1 (configuration not stated)	-0.0959
CC(C)c1[nH]c2ncccc2c1CN1CCC(O)CC1	2.57
Cn1ccnc1CN1CCOC(Cc2ccccc2)C1 (configuration not stated)	-0.479

Structure (SMILES)	cytotoxicity at 10 µM [%]
Cc1cncc(C2CCCN2CCO)n1 (configuration not stated)	-3.14
O=C1NCCN1C1CCN(CC(O)c2ccccc2F)CC1 (configuration not stated)	-0.535
CN(C)Cc1ccnc(NS(=O)(=O)CCc2ccccc2)c1	-3.09
Nc1cccnc1N1CCC(O)CC1	2.3
O=C(Cc1cccc(O)c1)NCCNc1nccc(C(F)(F)F)n1	7.48
Cc1cc(C)cc(NCCC(=O)NC2CCCCC2)c1	7.61
CCCS(=O)(=O)NCC(O)c1c(Cl)cccc1Cl (configuration not stated)	7.52
COc1ccccc1CC1CCCN(C(=O)c2nccnc2N)C1 (configuration not stated)	5.79
CC(C)OCCC1CCCCN1S(C)(=O)=O (configuration not stated)	2.43
CN(C)c1cccc(C(=O)Nc2cnn(CC(N)=O)c2)c1	3.63
C[C@@H]1CN(Cc2ccc(-c3ccncc3)cc2F)CC(C(N)=O)O1 (some centres not stated)	2.4
N#CC1(NC(=O)CN2CCc3c(ncn3C3CC3)C2)CCCC1	12.1
CN1CCOC(CNC(=O)C2(c3cccc(Cl)c3)CC2)C1 (configuration not stated)	-3.03
COc1ccccc1C(=O)N(Cc1nc(C)cs1)CC1CCCO1 (configuration not stated)	0.136
CCCNC(=O)Cn1c(C)nn(C(C)(C)C)c1=O	4.62
O=C(NCCNc1cnccn1)N1CC=C(c2ccccc2)CC1	6.39
CS(=O)(=O)NC1CCN(C(=O)c2ccc3ccccc3c2)C1 (configuration not stated)	-9.14
COc1ccccc1C(C)CNC(=O)c1c(C)nn(C)c1OC (configuration not stated)	-11.4
CCN1CCN(Cc2nc(C)no2)CC1	0.978
Cc1cnn(CC2CCCN2C(=O)CCc2c(C)nn(C)c2C)c1 (configuration not stated)	0.407
NC(=O)COc1ccc(CNCc2ccc(Cl)c(F)c2)cc1	-3.64
Cc1cc(C)n(Cc2cccc(C(=O)NCCSCC(C)(C)O)c2)n1	-6.93
CC1CN(C)c2ccccc2CN1C(=O)c1cnsn1 (configuration not stated)	0.736

Structure (SMILES)	cytotoxicity at 10 µM [%]
COc1ccc(C(C)NC(=O)NCCNc2ccccn2)c(OC)c1 (configuration not stated)	0.00455
CCOCc1ccccc1NC(=O)NCC(C)(O)c1cccs1 (configuration not stated)	-0.966
CC(Cn1cccn1)NC(=O)N1CCC(NS(C)(=O)=O)CC1 (configuration not stated)	-0.508
CNC(=O)CN(C)c1cncc(OCc2ccccc2)n1	1.15
c1ccn2c(SCC3CN=C(N4CCOCC4)S3)ncc2c1 (configuration not stated)	11.8
O=C1CC(N(C(=O)COc2ccc(F)cc2F)C2CC2)C(=O)N1 (configuration not stated)	-3.59
O=C(c1cncc(Br)c1)N1CCCc2c(F)cc(F)cc21	2.81
O=C(CN(Cc1ccco1)C1CC1)Nc1ccc(Br)cn1	-2.65
Cc1cnn(CC(C)NCCc2cccs2)c1 (configuration not stated)	-1.52
COc1ccc(C)cc1C(C)NCc1cnnn1C (configuration not stated)	0.211
Cc1ccn(-c2ccc(NCc3ccnc(N4CCCCC4)c3)nn2)n1	-0.715
CN(C(=O)Cn1nc(-c2ccc(F)cc2)oc1=O)C1CCS(=O)(=O)C1 (configuration not stated)	10.7
CC(C)c1nc2n(n1)CC(NCc1ccncc1)CC2 (configuration not stated)	-13.9
O=C(c1ccco1)N1CC[C@@H](N2CCOCC2)[C@@H]1Cc1ccccc1	-77
CN(C)Cc1nnc2n1CCN(Cc1ccccn1)CC2	2.05
Cc1nccc([C@@H]2C[C@@H]3CCN(Cc4ccco4)C[C@H]3O2)n1	-2.61
CC(C)c1cc(C(=O)N2CCN(C)[C@@H]3CS(=O)(=O)C[C@@H]32)no1	4.14
COc1ccccc1CN(Cc1cccnc1)Cc1nccs1	-1.53
Cc1cc(C)n(CCCN(C)C(=O)C2COc3ccccc3C2)n1 (configuration not stated)	-5.95
COCCn1cnnc1CN(C)c1nc(N)ncc1C	-7.85
O=C1CC(NCc2ccc(OC(F)F)cc2)CN1Cc1cccc(F)c1 (configuration not stated)	-5.29
O=C(NCCCO)C1(N2CCCCC2)Cc2ccccc2C1	-3.07
c1cc(-c2cn[nH]c2)ncc1CN1CCCCC1	-1.35

Structure (SMILES)	cytotoxicity at 10 µM [%]
OCCc1ncnn1Cc1cccc(Cl)c1	18.2
Cc1ccc(C2CC(=O)NCc3nc(N)sc32)cc1C (configuration not stated)	-8.47
CN(Cc1ccoc1)C(=O)C1CC(=O)N(Cc2ccncc2)C1 (configuration not stated)	-0.766
Cc1ccc2c(c1)OC(C)(C)CC2NC(=O)C1CCN(S(C)(=O)=O)CC1 (configuration not stated)	1.93
CC(O)c1cccc(N2CCC3(CC2)Nc2ccccc2NC3=O)n1 (configuration not stated)	-10.6
CCn1nc(C)c(CNC(=O)c2cn(CC3CCCO3)nn2)c1C (configuration not stated)	-2.34
Cc1noc(C)c1C(=O)N(C)Cc1nc(-c2ccccn2)no1	-6.23
CN(Cc1cccc(OC(F)F)c1)Cc1nc2c(cnn2C)c(=O)[nH]1	-0.438
Cc1noc(Cl)c1CCC(=O)N1CCN(c2cnccn2)CC1	-3.5
CC1CCCCN1CCNC(=O)c1scnc1Cl (configuration not stated)	-6.27
CC(=O)Nc1nc(C(=O)N2CCCC(n3ccnc3C)C2)cs1 (configuration not stated)	-9.78
Cc1ncc(C(=O)NCCNC(=O)c2ccccc2)s1	-3.67
COc1ccc(C(C)N(C)Cc2nc3c(cnn3C)c(=O)[nH]2)cc1 (configuration not stated)	-7.42
c1csc(-c2noc(CNC3CCc4ncnn4C3)n2)c1 (configuration not stated)	-9.3
O=C(c1cc2c(s1)CCCC2)N1CCCC1Cn1cccn1 (configuration not stated)	-11.9
CCn1ccnc1CN1CCN(CC(O)c2ccc(OC)cc2)CC1 (configuration not stated)	-15.1
COc1ccc(C2CCCCCN2CCCNS(C)(=O)=O)cc1 (configuration not stated)	-6.07
Cc1csc(N2CCN(C(=O)c3c(C)oc(C)c3C)CC2)n1	-14
CC(=O)NC1CCCN(C(=O)NCc2ccc(-n3cccn3)cc2)C1 (configuration not stated)	-11.8
O=C(NCCc1coc(-c2ccc(F)cc2)n1)NC1CC1	-3.24
Cc1cc(OCC(=O)N2CCCC(c3nc(C)c(C)s3)C2)no1 (configuration not stated)	-16.4
Cc1nc(C(=O)N2CCCC2c2c(C)nn(C)c2Cl)ccc1C#N (configuration not stated)	-12.8
CCOC(=O)C1CCN(Cc2csc(-c3ccc(C)o3)n2)CC1	-11.4

Structure (SMILES)	cytotoxicity at 10 µM [%]
Cc1ccc(N2CCCC(NCc3cnc(C)s3)C2)nn1 (configuration not stated)	-0.755
COc1c(CNC2CCN(C(=O)C3CC3)CC2)c(C(C)C)nn1C	-4.72
CNc1cc2c(nn1)CCN(C(=O)C1CCCc3ccccc31)C2 (configuration not stated)	-17.2
Cc1cc(CNC(=O)N2CCCN(Cc3ccccc3)CC2)no1	-8.26
COc1ccccc1OCC(=O)NS(=O)(=O)c1ccc(Br)s1	-8.72
COc1c(C2CCCN2C(=O)c2ccnc(N(C)C)c2)c(C)nn1C (configuration not stated)	1.9
CN(C)C(=O)[C@]12CCCN(CC3CC3)C[C@H]1CN(c1ccccn1)C2	3.68
Cc1ccc(C(=O)N2CCN3C[C@H](Oc4cccc(F)c4)C[C@H]3C2)cn1	11.2
CN(Cc1ccco1)[C@@H]1CN(Cc2ccccn2)C[C@@H]2CCCO[C@@H]21	0.34
CN(C)C(=O)COC[C@@H]1CC[C@H]2[C@H](CCN2c2ncccn2)O1	15.6
CC(C)OCc1ncn2c1CN(CCO)CCC2	8.37
Cc1cc(CN2C[C@H]3CCC[C@@]3(COCc3csc(C)n3)C2)no1	11.6
Cn1cc(CN2C[C@@H]3COC[C@H](C(=O)Nc4cccnc4)[C@@H]3C2)cn1	9.34
O=C(NCc1cncc2c1CCN(C1CCOC1)C2)c1ccco1 (configuration not stated)	0.797
Cc1cnc2n1CCN(C)C21CCN(C(=O)CC(C)C)CC1	-5.85
O=C(N1CCOCC1)N1CCc2ncnc(Oc3cccnc3)c2CC1	-0.82
CN(C)[C@@H]1CCN(C(=O)C2CCOCC2)[C@H]1Cc1ccncc1	1.72
Cn1cccc1C(=O)N[C@@H]1CN(CC2CC2)[C@@H]2COC[C@@H]21	1.66
COCCN1CCN(S(=O)(=O)C2CC2)Cc2ccc(C)nc21	3.38
Cc1nc(=O)c(CC(=O)N2C[C@@H]3CC[C@H]2CN(C(=O)N(C)C)C3)c(C)[nH]1	7.6
